High-throughput results as filed in PubChem.
Gli-Sufu block: Gli-Sufu pathway antagonism; Sufu-KO-LIGHT fibroblasts, Gli luciferase reporter luminescence; inhibition, % at 5 µM; 340,000 tested, 0.74% active; AID 588413;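 active = inhibition above about 55%, limit read from the data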;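 also: 0% = DMSO-treated cells and 100% = wells with medium but no cells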
Jurkat NFkB inh: inhibitors of the PMA/ionomycin-induced NF-kB reporter in Jurkat cells | inhibition, % at 4 µM | 330,000 tested, 0.53% active | PMA/ionomycin-induced NF-kB luciferase reporter, luminescence; in the data active = inhibition above about 50%
GalR3 antagonist: antagonists of human GalR3 | HEK293 GalR3-CNG cAMP membrane potential fluorescence; galR3 body fused to GalR1 C-terminus | inhibition, % at 3 µM | 360,000 tested, 0.44% active | AID 651719;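 active = inhibition above the screen-wide average plus 3 SD, cut at about 13% in these data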;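 also: forskolin and galanin both at EC90 stimulate the cells; cAMP rise reported by CNG channel membrane potential dye signal; 0% = forskolin plus galanin with DMSO and 100% = forskolin alone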
Target sequence (O60755 1-299 limits assumed): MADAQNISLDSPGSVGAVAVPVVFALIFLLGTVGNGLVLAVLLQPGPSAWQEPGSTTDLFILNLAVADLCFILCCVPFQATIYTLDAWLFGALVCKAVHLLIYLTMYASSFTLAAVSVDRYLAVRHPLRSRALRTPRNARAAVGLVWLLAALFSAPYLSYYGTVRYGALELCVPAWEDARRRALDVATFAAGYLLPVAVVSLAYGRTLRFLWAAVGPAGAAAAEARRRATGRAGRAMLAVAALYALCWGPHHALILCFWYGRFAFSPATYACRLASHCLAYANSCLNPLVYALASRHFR
697 NFkB inh: lowers PMA/ionomycin-induced NF-kB signal in 697 B cells; inhibition, % at 4 µM; 697 B-cell NF-kB luciferase reporter, 16 h; AID 435022; 330,000 tested, 0.33% active; in the data active = inhibition above about 35%
NR2E3 ag-1: NR2E3 (human) agonism | inhibition of corepressor binding, % at 4.78 µM | GST-NR2E3/biotin-RetCOR TR-FRET, 1536-well | 320,000 tested, 0.12% active;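 active = percent inhibition above the cutoff of mean plus 3 SD of all tested compounds, set per screening campaign, cut at about 20% in these data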;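 also: 0% = DMSO wells and 100% = biotin wells as full block of FRET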
Target sequence (Q9Y5X4 whole entry, looked up): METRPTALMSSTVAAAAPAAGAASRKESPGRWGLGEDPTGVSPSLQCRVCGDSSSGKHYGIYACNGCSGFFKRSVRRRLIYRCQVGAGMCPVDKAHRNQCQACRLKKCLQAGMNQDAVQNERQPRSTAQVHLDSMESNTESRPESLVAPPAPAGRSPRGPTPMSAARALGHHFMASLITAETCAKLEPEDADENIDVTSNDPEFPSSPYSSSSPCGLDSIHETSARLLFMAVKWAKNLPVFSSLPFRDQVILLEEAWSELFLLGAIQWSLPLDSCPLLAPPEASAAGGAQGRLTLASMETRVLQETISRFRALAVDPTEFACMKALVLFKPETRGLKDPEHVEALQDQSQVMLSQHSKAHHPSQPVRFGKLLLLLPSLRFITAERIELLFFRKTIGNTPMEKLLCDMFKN
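System: GST-NR2E3 and biotin-RetCOR proteins; probe or stimulus: 7 nM biotin-RetCOR; doses: compound at 4.8 µM, single dose; schedule: Compound–protein incubation for 5 h at 4 °C; detection: time-resolved FRET; read-out: percent inhibition; controls: biotin wells as high control, 0.6% DMSO wells as low control; format: 1536-well plates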
NR2E3 ag-2: agonists of human NR2E3 nuclear receptor | CHO-S Gal4-NCOR/VP16-NR2E3 two-hybrid, luciferase | inhibition of corepressor binding, % at 3.98 µM | 360,000 tested, 0.35% active | AID 602229;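 active = inhibition above the mean of all tested compounds plus 3 SD, cut at about 70% in these data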;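 also: 0% = DMSO with NR2E3 transfected cells and 100% = cells lacking NR2E3 construct; higher means lower luciferase signal from less NR2E3 corepressor binding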
GalR3 antag conf: confirmation of human galanin receptor 3 antagonists; 1,600 tested, 59% active; HEK293 GalR3 CNG cAMP biosensor, membrane potential fluorescence; galR3 fused to GalR1 carboxy tail; challenged with forskolin and galanin at EC90; shares compounds with GalR3 antagonist; inhibition, % at 3 µM;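 active = inhibition above the primary screen's cutoff, the mean inhibition of all screened compounds plus 3 SD, cut at about 13% in these data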;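 also: 0% = forskolin plus galanin and 100% = forskolin alone with DMSO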
CNG parental: counter-screen for GalR3 antagonists: nonspecific agonists in parental HEK-CNG cells | 1,600 tested, 10% active | AID 652268 | shares compounds with GalR3 antagonist | HEK293-CNG parental cells, cAMP membrane potential fluorescence; normalised: DMSO wells 0%, forskolin wells 100% | activation, % at 3 µM; in the data active = activation above about 1.3%
* = called active by the depositor; . = not tested or not shown. Shown are actives, neighbours in structure and some others; about 1.8% of the full set was active somewhere.

SMILES | Gli-Sufu block | Jurkat NFkB inh | GalR3 antagonist | 697 NFkB inh | NR2E3 ag-1 | NR2E3 ag-2 | GalR3 antag conf | CNG parental
CCn1c2ccccc2c2cc(C3C(C#N)=C(N)Oc4n[nH]c(COC)c43)ccc21 (stereo not drawn) | 12 | 30 | 41* | 14 | 2 | 2 | 26* | 0
FC(F)(F)c1cc(Cl)c2nc(-c3ccccc3)cn2c1 | -59 | -150 | 1 | -191 | -5 | -165 | . | .
CCOc1ccc(C2CC(c3ccc(OC)cc3)n3ncnc3N2)cc1 (stereo not drawn) | -20 | -26 | 4 | -34 | -3 | -48 | . | .
Nc1cc(=O)[nH]c(=O)n1-c1cccc(F)c1 | -10 | -14 | 27* | -9 | -2 | -19 | 6 | 0
CCc1nc2sc(C#N)c(N)c2c2c1CCCC2 | 0 | 11 | 42* | -24 | 1 | -15 | 57* | -1
Cc1ccc(CN2C(=O)CCC2C(=O)NCCCN2CCC(C)CC2)cc1 (stereo not drawn) | 24 | . | . | . | . | 13 | 10 | 0
COC(=O)c1cc2ccsc2n1CC(=O)NCC1CCCO1 (stereo not drawn) | 3 | 7 | -1 | 11 | -1 | -3 | . | .
CCCCNc1ccc2c(c1)OC[C@@H](Cc1ccccc1)NS2(=O)=O | . | . | 2 | . | . | . | . | .
Cc1ccc(C(=O)Nc2ccnc(-c3ccncc3)n2)cc1 | -8 | 2 | -4 | 4 | -2 | 5 | . | .
O=C(CN(Cc1cccs1)C(=O)CSc1nnc(COc2ccccc2)o1)NC1CCCCC1 | 3 | -12 | 13* | -11 | 10 | -5 | 1 | 1
COC(=O)C(C)Sc1nc2c(c(=O)[nH]c(=O)n2C)n1CCC(C)C (stereo not drawn) | 1 | -9 | 55* | -17 | -1 | -8 | 13* | 1
CCCCOCC1CN(CCCC)S(=O)(=O)c2c(Oc3ccc(C)cc3)cccc2O1 (stereo not drawn) | . | . | -6 | . | . | . | . | .
c1ccc(-n2cnnc2SCc2cn3ccccc3n2)cc1 | 15 | 9 | 54* | 17 | -3 | -35 | 2 | 0
CC1CCCN(C(=O)C2CCN(C(=O)Nc3ccccc3)CC2)C1 (stereo not drawn) | -8 | 11 | -7 | 8 | 4 | -4 | . | .
CN1C(=O)C(C)(C)c2cc(S(=O)(=O)N3CCCC(C(=O)Nc4ccc(Cl)cc4)C3)ccc21 (stereo not drawn) | 4 | 4 | 18* | -5 | 1 | 17 | 25* | 0
NCCOc1ccc(C23CC4CC(CC(C4)C2)C3)cc1 | -18 | -51 | 27* | -26 | -3 | 20 | 28* | 14*
Cc1c(C#N)c(N)nc2c3c(sc12)NC(=O)CC3c1ccc(Cl)cc1 (stereo not drawn) | 22 | 17 | 25* | 11 | -1 | 16 | 48* | 0
N/C(=N\OC(=O)c1ccccc1Cl)c1ccncc1 | -52 | -92 | -1 | -87 | -3 | -143 | . | .
CN(C(=O)c1ccc(S(=O)(=O)c2cccc(Cl)c2)c([N+](=O)[O-])c1)C1CCCCC1 | . | 13 | 22* | -25 | 9 | -14 | -2 | 0
Cc1ccc2c(c1)N=C(c1ccccc1)CC(C(Cl)Cl)=N2 | -1 | -143 | 0 | -245 | 2 | -125 | . | .
Cc1cccc(Cl)c1NC(=O)N1CCCN(c2nc3ccc(Cl)cc3s2)CC1 | 7 | 34 | 82* | -45 | 2 | 1 | 103* | 0
C=CCNc1ncnc2c1ncn2C1OC(CO)C(O)C1O (stereo not drawn) | 6 | 3 | 99* | -4 | 3 | -1 | 99* | 1
CC(C)n1cnc2c(N(C)c3cccc(Cl)c3)nc(N(CCO)CCO)nc21 | 6 | 4 | . | -8 | -5 | -1 | 10 | 0
O=C(CCc1ccccc1)N=C1SC2CS(=O)(=O)CC2N1Cc1ccc(F)cc1 (stereo not drawn) | -32 | 1 | -8 | 4 | 1 | -15 | . | .
[O-][n+]1c2cc(C(F)(F)F)ccc2c2n1CCN=C2c1ccc(Cl)cc1 | 0 | -5 | . | -2 | 2 | 12 | -2 | 0
SMILES | Gli-Sufu block | Jurkat NFkB inh | GalR3 antagonist | 697 NFkB inh | NR2E3 ag-1 | NR2E3 ag-2 | GalR3 antag conf | CNG parental
COC(=O)C1CN(C(=O)C(C)Oc2ccc(C(C)C)cc2)c2ccccc2O1 (stereo not drawn) | -2 | 14 | -9 | 7 | 3 | -4 | . | .
CN(N=Cc1ccc2c(c1)OCO2)C(=O)c1ccccc1N | . | . | -7 | . | . | . | . | .
CCOc1cc(C#N)c(NC(=O)c2cccnc2Cl)cc1OCC | 8 | 7 | 1 | 17 | 2 | -3 | . | .
Cc1ccccc1C(=O)N[C@@H](Cc1cccnc1)C(=O)N1CCC[C@H]1C(=O)NCCc1ccccc1Cl | . | . | -7 | . | . | . | . | .
O=C(NCc1ccccc1)[C@H]1CCCN1C(=O)[C@H]1CCCN1C(=O)c1ccc(OC(F)(F)F)cc1 | . | . | -6 | . | . | . | . | .
Cc1nn(C)cc1CN(C)Cc1ccc(OCC(O)CN2CCCCC2)cc1 (stereo not drawn) | 7 | -11 | -5 | 0 | 2 | 11 | . | .
O=C(C(=O)N1CCN(c2ccc(F)cc2)CC1)N1CCCCC1 | 35 | 18 | 18* | 13 | 1 | 15 | 1 | 0
CC(C)(CNC(=O)c1cccs1)N1CCOCC1 | 4 | -8 | -2 | 14 | -1 | 17 | . | .
COC(=O)C1=C(C)N(Cc2ccc(C(F)(F)F)cc2)C(=NCc2cccc(C(F)(F)F)c2)NC1c1ccccc1C(F)(F)F (stereo not drawn) | . | . | -6 | . | . | . | . | .
O=[N+]([O-])c1ccc(SN2CCCCC2)c([N+](=O)[O-])c1 | . | . | -5 | . | . | . | . | .
CCOc1ccc(CC(=O)NNC(=S)NC)cc1Br | -11 | -9 | -1 | 1 | 5 | 16 | . | .
COc1ccc(NC(=O)Cn2nc(C(=O)O)c3ccccc3c2=O)cc1Cl | 0 | 10 | 13* | 10 | -1 | -33 | 2 | 0
COc1ccc(CC(=O)Nc2cccc(S(=O)(=O)N3CCOCC3)c2)cc1OC | -7 | 21 | 41* | -27 | -4 | 38 | 18* | 0
Cc1ccc(/C=C(\NC(=O)c2ccccc2)C(=O)NC2CCN(Cc3ccccc3)CC2)o1 | 17 | -17 | -2 | -12 | -3 | -39 | . | .
CCn1c(O)c(/C=N/N=C2CCCCC2)c2cc(C3=NNC(=O)CC3)ccc21 | -1 | -5 | 25* | 12 | -3 | 1 | 6 | 0
Cc1nn2c(nc(N3CCOCC3)c3ccccc32)c1C=C(C#N)C#N | -1 | -9 | -3 | -5 | -2 | 7 | . | .
CCCc1ccc(C(=O)NC(=O)c2ccccc2O)cc1 | -21 | -18 | 13* | 4 | -3 | 6 | 49* | -1
